ChEMBL document CHEMBL4715840, “Antibacterial activity of lipo-α/sulfono-γ-AA hybrid peptides” (Eur J Med Chem, 2020)
Converted amounts (≈) assume the structure as drawn. The source made the active and inactive calls. No cut-off for these calls is given here.

What was measured:
[1] = test system: Staphylococcus aureus; assay: Antibacterial activity against methicillin-resistant Staphylococcus aureus ATCC 33591 incubated for 12 to 16 hrs by microtiter method; assay type: functional; details: time 12-16 hrs
How it was run: (§1)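 Single colony grown overnight at 37 °C in TSB, diluted 100-fold and grown to mid-log phase. Equal volumes of cell suspension and peptide serial dilutions in TSB were combined and incubated 37 °C for 12-16 h. Growth read as absorbance at 600 nm. MIC taken as the lowest concentration inhibiting growth. Three repeats, each in duplicate.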

[2] = test system: Staphylococcus epidermidis; assay: Antibacterial activity against methicillin-resistant Staphylococcus epidermidis RP62A incubated for 12 to 16 hrs by microtiter method; assay type: functional; details: time 12-16 hrs; how it was run: as §1
[3] = test system: Enterococcus faecalis; assay: Antibacterial activity against Enterococcus faecalis ATCC 700802 incubated for 12 to 16 hrs by microtiter method; assay type: functional; details: time 12-16 hrs
How it was run: (§2)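 Single colonies grown overnight in TSB at 37 °C, diluted 100-fold and grown to mid-log phase. Equal volumes of bacterial suspension and peptide dilutions in TSB mixed and incubated 37 °C for 12-16 h. Growth read as absorbance at 600 nm. MIC taken as lowest concentration inhibiting growth. Three repeats, duplicates each.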

[4] = test system: Escherichia coli; assay: Antibacterial activity against Escherichia coli ATCC 25922 incubated for 12 to 16 hrs by microtiter method; assay type: functional; details: time 12-16 hrs; how it was run: as §2
[5] = test system: Pseudomonas aeruginosa; assay: Antibacterial activity against Pseudomonas aeruginosa ATCC 27853 incubated for 12 to 16 hrs by microtiter method; assay type: functional; details: time 12-16 hrs; how it was run: as §2
[6] = Hemolytic activity against RBC (unknown origin); assay type: ADME, cell-based, Erythrocyte; details: red blood cells (erythrocytes)
[7] = Selectivity index, ratio of HC50 for human RBC to MIC for methicillin-resistant Staphylococcus aureus ATCC 33591; assay type: toxicity; details: human red blood cells, read-out: Selectivity Index
[8] = test system: Staphylococcus aureus; assay: Bactericidal activity against methicillin-resistant Staphylococcus aureus ATCC 33591 at 50 ug/ml measured after 10 mins by time-kill assay; assay type: functional, organism-based
How it was run: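 Cells grown in TSB at 37 °C to mid-log phase, diluted to 1 × 10^6 CFU/mL, then exposed to peptide at 12.5, 25 or 50 µg/mL for 10 min, 30 min, 1 h and 2 h. Samples diluted 102 to 104-fold and plated. Colonies counted after overnight growth at 37 °C and plotted against exposure time.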

[9] = test system: Escherichia coli; assay: Bactericidal activity against Escherichia coli ATCC 25922 at 25 to 50 ug/ml measured after 60 mins by time-kill assay; assay type: functional, organism-based; details: dose 25-50 µg/ml
How it was run: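 Mid-log TSB cultures at 37 °C diluted to 1 × 10^6 CFU/mL and exposed to 12.5, 25 or 50 µg/mL peptide for 10 min, 30 min, 1 h and 2 h. Aliquots diluted 102 to 104-fold and plated. Colonies counted after overnight incubation at 37 °C and plotted against exposure time.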

[10] = test system: Cell membrane; assay: Induction of membrane disruption in methicillin-resistant Staphylococcus aureus ATCC 33591 at 250 ug/ml measured for 30 mins by DiSC35 dye based fluorescence assay; assay type: subcellular; details: dose 250.0 µg/ml
How it was run: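 Mid-log cells washed with 5 mM HEPES and 5 mM glucose. Resuspended at 10^8 CFU/mL in 5 mM glucose, 5 mM HEPES and 100 mM KCl mixed 1:1:1, with 2 µM DiSC3(5), at 37 °C. Fluorescence (ex 622, em 670 nm) followed for 30 min. Peptide at 250 µg/mL added once the minimum was reached, about 20 min. Untreated culture as negative control. At least three repeats in duplicate.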

[11] = test system: Cell membrane; assay: Induction of membrane disruption in Escherichia coli at 250 ug/ml measured for 30 mins by DiSC35 dye based fluorescence assay; assay type: subcellular; details: dose 250.0 µg/ml
[12] = test system: Cell membrane; assay: Induction of membrane disruption in methicillin-resistant Staphylococcus aureus ATCC 33591 at 6 ug/ml measured after 2 hrs by DAPI/propidium iodide staining based fluorescence microscopic analysis; assay type: subcellular; details: dose 6.0 µg/ml
How it was run: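 Mid-log cells exposed to peptide at 37 °C for 2 h. Methods give 10 µg/mL; the legend gives 6 µg/mL. Cells pelleted at 5000g for 15 min and washed in PBS. Stained with PI (5 µg/mL), washed three times in PBS, then stained with DAPI (10 µg/mL), each stain 15 min on ice in the dark. Imaged with a 100X oil objective. Untreated cells as control.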

[13] = test system: Cell membrane; assay: Induction of membrane disruption in Escherichia coli at 6 ug/ml measured after 2 hrs by DAPI/propidium iodide staining based fluorescence microscopic analysis; details: dose 6.0 µg/ml
How it was run: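 Mid-log bacteria exposed to peptide for 2 h at 37 °C, then centrifuged at 5000g for 15 min and washed with PBS. Stained with PI (5 µg/mL), washed three times in PBS, then stained with DAPI (10 µg/mL), each stain 15 min on ice in the dark. Viewed by fluorescence microscopy with a 100X oil objective.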

## CCCCCCCCCCCCCCCC(=O)N[C@@H](CCCCN)C(=O)N[C@@H](CCCCN)CN(CC(=O)N[C@@H](CCCCN)CN(CC(N)=O)S(=O)(=O)Cc1ccccc1)S(=O)(=O)Cc1ccccc1
[1]
  MIC: 2 µg/mL (≈ 1.93 µM)
[2]
  MIC: 5 µg/mL (≈ 4.83 µM)
[3]
  MIC: 5 µg/mL (≈ 4.83 µM)
[4]
  MIC: 8 µg/mL (≈ 7.73 µM)
[5]
  MIC: 8 µg/mL (≈ 7.73 µM)
[6]
  HC50: 50 µg/mL
[7]
  selectivity ratio: 25

## CCCCCCCCCCCCCC(=O)N[C@@H](CCCCN)C(=O)N[C@@H](CCCCN)CN(CC(N)=O)S(=O)(=O)Cc1ccccc1
[1]
  MIC: 5 µg/mL (≈ 7.34 µM)
[2]
  MIC: 5 µg/mL (≈ 7.34 µM)
[3]
  MIC: 5 µg/mL (≈ 7.34 µM)
[4]
  MIC: 2 µg/mL (≈ 2.94 µM)
[5]
  MIC: 5 µg/mL (≈ 7.34 µM)
[6]
  HC50: 125 µg/mL
[7]
  selectivity ratio: 25
[8]
  Activity: Active
[9]
  Activity: Active
[10]
  Activity: Active
[11]
  Activity: Active
[12]
  Activity: Active
[13]
  Activity: Active

## CCCCCCCCCCCC(=O)N[C@@H](CCCCN)C(=O)N[C@@H](CCCCN)CN(CC(N)=O)S(=O)(=O)Cc1ccccc1
[1]
  MIC: 20 µg/mL (≈ 30.6 µM)
[2]
  MIC: 20 µg/mL (≈ 30.6 µM)
[3]
  MIC: > 50 µg/mL
[4]
  MIC: 5 µg/mL (≈ 7.66 µM)
[5]
  MIC: 8 µg/mL (≈ 12.3 µM)

## CCCCCCCCCCCCCCCCCC(=O)N[C@@H](CCCCN)C(=O)N[C@@H](CCCCN)CN(CC(N)=O)S(=O)(=O)Cc1ccccc1
[1]
  MIC: 2 µg/mL (≈ 2.71 µM)
[2]
  MIC: 20 µg/mL (≈ 27.1 µM)
[3]
  MIC: 5 µg/mL (≈ 6.78 µM)
[4]
  MIC: > 50 µg/mL
[5]
  MIC: > 50 µg/mL

## CCCCCCCCCCCCCCCCNC(=O)CN(C[C@H](CCCCN)NC(=O)[C@@H](N)CCCCN)S(=O)(=O)Cc1ccccc1
[1]
  MIC: 5 µg/mL (≈ 7.19 µM)
[2]
  MIC: 20 µg/mL (≈ 28.8 µM)
[3]
  MIC: 5 µg/mL (≈ 7.19 µM)
[4]
  MIC: 5 µg/mL (≈ 7.19 µM)
[5]
  MIC: > 50 µg/mL

## CCCCCCCCCCCCCCCC(=O)N[C@@H](CCCCN)C(=O)N[C@@H](CCCCN)CN(CC(N)=O)S(=O)(=O)Cc1ccccc1
[1]
  MIC: 5 µg/mL (≈ 7.05 µM)
[2]
  MIC: 5 µg/mL (≈ 7.05 µM)
[3]
  MIC: 5 µg/mL (≈ 7.05 µM)
[4]
  MIC: 5 µg/mL (≈ 7.05 µM)
[5]
  MIC: 20 µg/mL (≈ 28.2 µM)

## CCCCCCCCCCCCCCCC(=O)N[C@@H](CCCCN)CN(CC(N)=O)S(=O)(=O)Cc1ccccc1
[1]
  MIC: 5 µg/mL (≈ 8.61 µM)
[2]
  MIC: 8 µg/mL (≈ 13.8 µM)
[3]
  MIC: 5 µg/mL (≈ 8.61 µM)
[4]
  MIC: > 50 µg/mL
[5]
  MIC: > 50 µg/mL

## CCCCCCCCCCCCCCCC(=O)N[C@@H](CCCCN)CN(CC(=O)N[C@@H](CCCCN)CN(CC(N)=O)S(=O)(=O)Cc1ccccc1)S(=O)(=O)Cc1ccccc1
[1]
  MIC: 8 µg/mL (≈ 8.83 µM)
[2]
  MIC: 20 µg/mL (≈ 22.1 µM)
[3]
  MIC: 8 µg/mL (≈ 8.83 µM)
[4]
  MIC: > 50 µg/mL
[5]
  MIC: > 50 µg/mL

## CCCCCCCCCCCCCC(=O)N[C@@H](CCCCN)C(=O)N[C@@H](CCCCN)CN(CC(=O)N[C@@H](CCCCN)CN(CC(N)=O)S(=O)(=O)Cc1ccccc1)S(=O)(=O)Cc1ccccc1
[1]
  MIC: 2 µg/mL (≈ 1.99 µM)
[2]
  MIC: 5 µg/mL (≈ 4.97 µM)
[3]
  MIC: 8 µg/mL (≈ 7.95 µM)
[4]
  MIC: 5 µg/mL (≈ 4.97 µM)
[5]
  MIC: 5 µg/mL (≈ 4.97 µM)
[6]
  HC50: 100 µg/mL
[7]
  selectivity ratio: 50

## CCCCCCCCCCCCCCCCNC(=O)CN(C[C@@H](N)CCCCN)S(=O)(=O)Cc1ccccc1
[1]
  MIC: 5 µg/mL (≈ 8.82 µM)
[2]
  MIC: 20 µg/mL (≈ 35.3 µM)
[3]
  MIC: 5 µg/mL (≈ 8.82 µM)
[4]
  MIC: 5 µg/mL (≈ 8.82 µM)
[5]
  MIC: > 50 µg/mL

## CCCCCCCCCC(=O)N[C@@H](CCCCN)C(=O)N[C@@H](CCCCN)CN(CC(N)=O)S(=O)(=O)Cc1ccccc1
[1]
  MIC: > 50 µg/mL
[2]
  MIC: > 50 µg/mL
[3]
  MIC: > 50 µg/mL
[4]
  MIC: > 50 µg/mL
[5]
  MIC: > 50 µg/mL
